Compound activity: PubChem BioAssay, several laboratories
A selection: hits, their analogues and other compounds. The true share with any hit is near 1.8%.
CSN inh – inhibitors of CSN-mediated cullin deneddylation, primary screen, biochemical, fluorescence polarization, uHTS; COP9 signalosome complex subunit 5 (Homo sapiens), Q92905; Purified CSN, SCF-Nedd8-OG deneddylation; inhibition, % at 12.5 µM; hit rate 0.38% among 360,000; AID 651999, 2013;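 active means pattern-corrected inhibition above about 35%, with an unprinted fluorescence ratio check between 0.5 and 1.5, limit read from the data, passing the limit was not always enough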;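 further: 0% = enzyme with substrate and 100% = substrate without enzyme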
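test system = HEK293T-derived human Csn5 enzyme | amount = 0.24 nM Csn5 enzyme, final concentration | medium = Tris/NaCl/DTT buffer, pH 7.5 | schedule = 90 min reaction at room temperature | signal = FP | evaluation = inhibition of Csn5 cleavage, % | compound dosing = single dose of 12.5 µM compound with 0.25% DMSO | probe or stimulus = 10 nM SCFSkp2-Nedd8OG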
HNF4A DNA FP – change in binding of human HNF4A to DNA, primary screen, biochemical, fluorescence polarization, FITC-DNA; 1 h; Hepatocyte nuclear factor 4-alpha (Homo sapiens), P41235; activity change, % at 10 µM; hit rate 0.3% among 360,000; in the data active means activity change above about 30%, passing the limit was not always enough
SUMO HTRF inh – inhibitors of in vitro SUMOylation cascade, primary screen, biochemical, HTRF, uHTS | HTRF SUMOylation assay, SAE1/SAE2 + UBC9 | AID 2006, 2009 | inhibition, % at 35 µM | hit rate 0.36% among 290,000 | SUMO-conjugating enzyme UBC9 (Homo sapiens), P63279; in the data active means inhibition above about 50%, passing the limit was not always enough
Target sequence (P63279 whole entry, looked up): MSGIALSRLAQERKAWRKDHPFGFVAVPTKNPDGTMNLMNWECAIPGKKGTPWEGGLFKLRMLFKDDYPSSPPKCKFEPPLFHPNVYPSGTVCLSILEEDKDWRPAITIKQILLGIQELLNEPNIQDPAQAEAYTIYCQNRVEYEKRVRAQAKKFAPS
Rpn11 block – Rpn11 (PSMD14) deubiquitinase inhibitors, primary screen, biochemical, fluorescence polarization, uHTS; human 26S proteasome, Ub4-pepOG fluorescence polarization; 20S core pre-blocked with epoxomicin; calls only at 20 µM; hit rate 0.59% among 360,000; AID 588493, 2011;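 active means inhibition at 20 µM, scaled to each plate's controls, above about 33%, limit read from the data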
TPT1 inh – Candida albicans TPT1 enzyme inhibitors, primary screen, biochemical, fluorescence polarization; tRNA 2'-phosphotransferase TPT1 (Candida albicans SC5314); recombinant caTPT1, FP RNA substrate dephosphorylation; inhibition, % at 5 µM; hit rate 0.81% among 300,000; AID 1962, 2009;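 active means inhibition above the mean of all tested compounds plus 3 SD, set per screening campaign, cut at about 24% in these data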;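 further: plate controls were DMSO alone for no effect and ferristatin control at 100 nM for full effect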
SENP1 FRET inh – human SENP1 catalytic domain inhibitors, primary screen, biochemical, FRET, uHTS; Sentrin-specific protease 1 (Homo sapiens), Q9P0U3; recombinant SENP1 catalytic domain, CyPet-SUMO1-YPet FRET cleavage; inhibition, % at 10 µM; hit rate 0.21% among 360,000; AID 624204, 2012;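 active means inhibition at least 30% at 10 µM, raw YFP signal under a set limit, fluorescence ratio 0.5 to 1.5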;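 further: 0% = enzyme with DMSO and 100% = no enzyme wells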
Target sequence (Q9P0U3 419-644 limits assumed): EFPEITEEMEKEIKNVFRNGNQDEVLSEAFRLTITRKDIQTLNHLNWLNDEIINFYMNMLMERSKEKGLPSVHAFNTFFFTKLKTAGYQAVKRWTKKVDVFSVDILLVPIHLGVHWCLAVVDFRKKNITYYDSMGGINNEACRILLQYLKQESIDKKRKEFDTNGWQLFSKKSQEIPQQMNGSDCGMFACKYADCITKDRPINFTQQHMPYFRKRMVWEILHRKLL
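system = hSENP1 catalytic domain, recombinant | reagent = SFCypet-SUMO1-SFYpet substrate at 25 nM | doses = one dose per compound, 10 µM, 0.5% DMSO | incubation = enzyme reaction for 50 min at room temperature, dark | measured by = FRET, CFP and YFP emission | controls = no-enzyme low, enzyme-DMSO high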
Rpn11 confirm – Rpn11 (PSMD14) deubiquitinase inhibitors, confirmation, biochemical, fluorescence polarization, single concentration. shares compounds with Rpn11 block. purified human 26S proteasome, Ub4-pepOG fluorescence polarization; proteasome pretreated with epoxomicin. inhibition, % at 20 µM. hit rate 29% among 1,900
MMP-2 inh – MMP-2 enzyme inhibition, confirmation, counter-screen for RPN11 inhibitor project, biochemical, fluorescence, single concentration; shares compounds with Rpn11 block; hit rate 4% among 1,900; recombinant MMP-2, FRET peptide cleavage fluorescence; inhibition, % at 20 µM;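 further: human MMP-2 activated beforehand with APMA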
Thrombin FP – bovine thrombin protease inhibition, confirmation, counter-screen for Rpn11 inhibitor project, biochemical, fluorescence polarization, single concentration | shares compounds with Rpn11 block | bovine thrombin cleavage of Ub4-pepOG | inhibition, % at 20 µM | hit rate 13% among 1,900;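 active means mean inhibition at least 40% at 20 µM, or signal 3 deviations below plate average, so some actives read negative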;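 further: plate controls were thrombin with DMSO for no effect and buffer wells lacking thrombin for full effect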
* hit, by the source's call; i = inactive; ? = inconclusive; . = no result shown; + = active, no number. Unless noted, no stated cut-off is given here; in the data, active means inhibition above about 40%; inactive means the rest.

SMILES	CSN inh	HNF4A DNA FP	SUMO HTRF inh	Rpn11 block	TPT1 inh	SENP1 FRET inh	Rpn11 confirm	MMP-2 inh	Thrombin FP
CCCN1C(=O)/C(=C/c2ccc(C)o2)SC1=Nc1ccc(OC)cc1	8	-1	11	i	-2	-1	.	.	.
COc1ccc(NC(=O)Nc2nnc(Cc3ccc(F)cc3)s2)cc1	15	16	-7	+	.	7	27	2	27
FC(F)Sc1ccc(NC(=S)NC2CCC(NC(=S)Nc3ccc(SC(F)F)cc3)CC2)cc1 (stereo not given)	7	22	27	+	-5	-1	9	21	-1
Clc1ccc(Nc2nc3ccccc3n3nnnc23)cc1	3	4	23	+	-4	-43	11	-23	-3
Cc1ccc(C2CC(c3cccs3)=NN2C(=O)CCl)cc1 (stereo not given)	16	15	14	+	3	-22	8	-8	8
COc1ccc(CCNc2ccc(C(CC(N)=O)NC(=O)Cc3cccc4ccccc34)cc2[N+](=O)[O-])cc1 (stereo not given)	12	33	35	+	15	20	52*	-21	30
CCC1=NN2C(=N)/C(=C\c3cccn3-c3ccc(Cl)cc3)C(=O)N=C2S1	4	5	17	i	4	3	.	.	.
CCNC(=S)NNC(=O)c1cccc(Br)c1	-3	1	-15	+	-3	1	-1	9	-7
O=C(COC(=O)COc1ccccc1F)NC1CC1	2	0	.	i	.	1	.	.	.
COc1ccc(NC(=O)CC2Nc3cccc4cccc(c34)NC2=O)cc1 (stereo not given)	13	-4	?	i	1	-23	.	.	.
COc1ccc(CN2CCNC(=O)C2CC(=O)N(C)Cc2nccn2C)cc1OC (stereo not given)	-4	2	6	+	2	0	5	-28	33
CCN(CC)Cc1c(C(=O)N/N=C/c2ccncc2)nnn1-c1nonc1N	2	50*	-5	+	-4	4	-9	8	-4
N#Cc1c(SCC(=O)Nc2ccc(C(F)(F)F)cc2)sc2c(O)cc(=O)[nH]c12	1	0	8	i	4	-3	.	.	.
N#Cc1ccccc1OCC(=O)Nc1c(C(=O)C2CC2)oc2ccccc12	-1	17	4	+	-4	-1	5	-19	-6
CC(OC(=O)c1cccs1)C(=O)NC1CC1 (stereo not given)	-2	1	-16	+	3	4	-4	-36	-19
CCOC(=O)c1sc2ncc([N+](=O)[O-])cc2c1N	-5	0	9	i	-6	1	.	.	.
Cc1cc(NCCCCCCCNc2cc(C)nc3cc([N+](=O)[O-])ccc23)c2ccc([N+](=O)[O-])cc2n1	106	102	.	+	.	1	85*	76*	11
CC(C)Nc1ncnc2c1ncn2[C@H]1CN(Cc2ccccc2)C[C@@H](CO)O1	-4	0	.	i	.	1	.	.	.
COc1ccc(-c2nc(-c3ccccn3)ncc2S(C)(=O)=O)cc1	3	-3	15	i	3	1	.	.	.
CCOC(=O)N1CCN(S(=O)(=O)c2ccc(C(=O)NNc3nc4c(C)cc(C)cc4s3)cc2)CC1	2	-3	-22	i	-6	36	.	.	.
CC1=C(C)CC(C(=O)N2CCN(Cc3ccccc3)CC2)C(C(=O)O)C1 (stereo not given)	-3	-2	19	i	-6	-5	.	.	.
CCOC(=O)C1=C(C)Nc2nnnn2C1c1cccc(OC)c1OC (stereo not given)	1	19	.	+	0	3	0	-34	-9
COc1ccc(C2CC(c3cccs3)=NN2C(=O)CSC2=NCCS2)cc1 (stereo not given)	1	8	7	+	3	-3	18	-18	10
CC1(C)CC(=O)C=C(Nc2ccc(OCC(F)(F)C(F)F)cc2)C1	4	23	5	+	0	-7	9	15	3
O=C(CSc1nnc(-c2ccco2)o1)c1ccc([N+](=O)[O-])cc1	3	9	14	+	0	-10	-11	-39	-23
SMILES	CSN inh	HNF4A DNA FP	SUMO HTRF inh	Rpn11 block	TPT1 inh	SENP1 FRET inh	Rpn11 confirm	MMP-2 inh	Thrombin FP
Cc1ccc(SCCc2cc[n+](CC(=O)c3ccccc3)cc2)cc1	14	1	20	+	2	-31	2	-7	-9
CC(=O)N1CCN(S(=O)(=O)c2ccc(F)c(Cl)c2)CC1	-3	2	13	i	1	3	.	.	.
N#Cc1ccc(Oc2cccc3cccnc23)c([N+](=O)[O-])c1	-7	0	28	i	-38	-65	.	.	.
Cn1cccc1-c1nc2ccc(NC(=O)c3ccco3)cc2[nH]1	3	0	16	i	3	1	.	.	.
Cc1ccc(C)c(OCCn2cc(/C=C(/C#N)C(=O)NCC3CCCO3)c3ccccc32)c1 (stereo not given)	-3	1	-3	+	10	-51	72*	-1	28
Cc1cccc(C(=O)N(Cc2ccco2)c2c(N)n(Cc3ccccc3)c(=O)[nH]c2=O)c1	-1	1	.	i	.	-9	.	.	.
Cn1cc(CN2CCN(CCc3ccccc3)C(CCO)C2)cn1 (stereo not given)	0	2	8	i	1	0	.	.	.
COc1ccc(C2CC(c3cccc([N+](=O)[O-])c3)=NN2/C(C)=C/C(C)=O)cc1 (stereo not given)	57*	87*	.	+	.	-15	142*	-4	151*
C[C@@H](NC(=O)c1ncn2c1c(=O)[nH]c1ccc(Br)cc12)c1ccccc1	12	24	.	+	.	3	4	2	-3
O=C(/C=C/c1ccccc1Cl)Nc1ccc2c(c1)C(=O)NC2=O	25	3	35	+	6	-3	57*	22	-24
